Measurements from ChEMBL document CHEMBL1833856, “Discovery and kinetic evaluation of 6-substituted 4-benzylthio-1,3,5-triazin-2(1H)-ones as inhibitors of cathepsin B” (Eur J Med Chem, 2011).

Legend:
[1] = target: Procathepsin L (Homo sapiens) (UniProt P07711); experiment: Inhibition of human recombinant cathepsin L expressed in Escherichia coli assessed as formation of fluorescent degradation product AMC using Z-Phe-Arg-AMC as substrate at 50 uM by fluorescence microplate assay
[2] = target: T1, Pro-cathepsin H (Homo sapiens) (UniProt P09668); experiment: Inhibition of native cathepsin H isolated from human liver assessed as formation of fluorescent degradation product AMC using Arg-AMC as substrate at 50 uM by fluorescence microplate assay
T1 sequence (whole entry): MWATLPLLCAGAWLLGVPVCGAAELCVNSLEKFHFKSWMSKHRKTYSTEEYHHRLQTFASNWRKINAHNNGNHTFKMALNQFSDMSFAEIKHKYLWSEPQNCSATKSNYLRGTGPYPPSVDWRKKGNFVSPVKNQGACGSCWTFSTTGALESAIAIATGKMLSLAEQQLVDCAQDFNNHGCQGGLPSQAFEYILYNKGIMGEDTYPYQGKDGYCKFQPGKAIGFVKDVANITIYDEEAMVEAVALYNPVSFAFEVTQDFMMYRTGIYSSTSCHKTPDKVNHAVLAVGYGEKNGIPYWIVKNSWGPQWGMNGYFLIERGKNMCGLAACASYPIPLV

[3] = target: T2, Cathepsin B (Homo sapiens, UniProt P07858); experiment: Mixed-type inhibition of human recombinant cathepsin B assessed as formation of fluorescent degradation product AMC using Z-Arg-Arg-AMC as substrate by Michaelis-Menten method
Outline: (§1)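 Recombinant human catB (133 pM) preactivated 5 min at 37 °C in 100 mM phosphate pH 6.0, 0.1% PEG 8000, 5 mM DTT, 1.5 mM EDTA, 5% DMSO. Initial hydrolysis rates taken across Z-Arg-Arg-AMC (60, 180, 360 µM, as added) and inhibitor (0–70 µM, as added). AMC read ex 380/em 460 nm at 37 °C. Duplicates, two independent runs. β fitted for ES-complex binding.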

[4] = target: T2, Cathepsin B; experiment: Inhibition of human recombinant cathepsin B assessed as factor by which the product formation changes when the inhibitor binds to the enzyme-substrate complex using Z-Arg-Arg-AMC as substrate by fluorescence microplate assay; outline: as §1
[5] = target: T2, Cathepsin B; experiment: Reversible inhibition of human recombinant cathepsin B assessed as formation of fluorescent degradation product AMC using Z-Arg-Arg-AMC as substrate by Michaelis-Menten method; outline: as §1
[6] = target: T2, Cathepsin B; experiment: Partial mixed-type inhibition of human recombinant cathepsin B assessed as formation of fluorescent degradation product AMC using Z-Arg-Arg-AMC as substrate by Michaelis-Menten method; outline: as §1
[7] = target: T2, Cathepsin B; experiment: Inhibition of human recombinant cathepsin B assessed as formation of fluorescent degradation product AMC using Z-Arg-Arg-AMC as substrate at 50 uM by fluorescence microplate assay

Procathepsin L (Homo sapiens), sequence (P07711 114-333 limits assumed): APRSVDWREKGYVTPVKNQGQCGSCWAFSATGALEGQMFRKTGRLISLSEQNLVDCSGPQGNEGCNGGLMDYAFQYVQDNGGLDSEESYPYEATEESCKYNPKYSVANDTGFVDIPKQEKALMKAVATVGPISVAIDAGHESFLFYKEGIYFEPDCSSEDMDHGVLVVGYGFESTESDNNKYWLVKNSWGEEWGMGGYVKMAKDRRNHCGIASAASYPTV

Row | SMILES | inhibition [1] [%] | inhibition [2] [%] | Ki [3] [µM] | fold change (FC) [4] | Ki [5] [µM] | Ki [6] [µM] | inhibition [7] [%]
1 | N#Cc1ccccc1CSc1nc(SCc2ccccc2)nc(=O)[nH]1 | – | – | – | 0.04 | 40.7 | 10.5 | –
2 | CCc1ccccc1Nc1nc(Cl)nc(Cl)n1 | -1.59 | -2.26 | – | – | – | – | -3.44
3 | COc1ccc(CCNc2nc(Cl)nc(Cl)n2)cc1OC | -0.33 | -2.17 | – | – | – | – | -9.7
4 | COc1nc(OC)nc(Sc2ccccc2C(=O)N[C@@H](C)C(=O)OCc2ccccc2)n1 | -4.25 | 1.34 | – | – | – | – | 3.18
5 | COc1nc(N[C@H](CCC(=O)O)C(=O)O)nc(OC)n1 | – | 0.34 | – | – | – | – | -5.48
6 | CC(C)OC(=O)[C@H](C)NC(=O)c1ccc(Nc2nc(Cl)nc(Cl)n2)cc1 | -6.12 | 3.02 | – | – | – | – | 1.68
7 | OCCc1ccccc1Nc1nc(Cl)nc(Cl)n1 | – | – | – | – | – | – | -3.38
8 | O=c1nc(SCc2ccccc2)nc(SCc2ccc([N+](=O)[O-])cc2)[nH]1 | – | – | – | 0.17 | 10 | 4 | –
9 | COC(=O)c1ccccc1Oc1nc(OC)nc(OC)n1 | -9.64 | -5.34 | – | – | – | – | -0.33
10 | O=c1nc(-c2cccc([N+](=O)[O-])c2)nc(S)[nH]1 | 7.7 | 7.97 | – | – | – | – | 4.71
11 | O=c1nc(SCc2ccccc2)nc(SCc2ccccc2[N+](=O)[O-])[nH]1 | – | – | – | 0.24 | 11.9 | 6 | –
12 | CN(CCO)c1nc(Cl)nc(Nc2ccccc2CCO)n1 | 11.6 | 0.61 | – | – | – | – | -3.56
13 | O=C(O)c1ccccc1Sc1nc(Cl)nc(Cl)n1 | – | -1.7 | – | – | – | – | 2.3
14 | COC(=O)c1ccccc1Nc1nc(Cl)nc(Cl)n1 | 8.76 | -4.23 | – | – | – | – | -0.92
15 | COc1ccccc1CSc1nc(SCc2ccccc2)nc(=O)[nH]1 | 61.3 | 1.06 | – | 0.22 | 15.6 | 4.4 | 79.6
16 | OCCc1ccccc1Nc1nc(Cl)nc(N2CCOCC2)n1 | – | -8.72 | – | – | – | – | -4.76
17 | Cc1ccc(-c2nc(S)[nH]c(=O)n2)cc1 | 6.37 | 6.58 | – | – | – | – | 9.02
18 | CC(C)(C)c1ccccc1Nc1nc(Cl)nc(Cl)n1 | 4.36 | -4.16 | – | – | – | – | -7.27
19 | COc1cccc(CSc2nc(SCc3ccccc3)nc(=O)[nH]2)c1 | – | – | – | 0.42 | 13 | 21.9 | –
20 | COc1ccc(CSc2nc(SCc3ccccc3)nc(=O)[nH]2)cc1 | – | – | – | 0.2 | 11.1 | 10.3 | –
21 | N#Cc1cccc(CSc2nc(SCc3ccccc3)nc(=O)[nH]2)c1 | – | – | – | 0.02 | 46.7 | 9.1 | –
22 | C[C@@H](NC(=O)c1ccccc1Nc1nc(Cl)nc(Cl)n1)C(=O)O | -5.15 | – | – | – | – | – | -1.7
23 | O=c1nc(SCc2ccccc2)nc(SCc2cccc([N+](=O)[O-])c2)[nH]1 | 81.2 | 3.92 | – | 0.15 | 11.3 | 3.3 | –
24 | COc1nc(OC)nc(Sc2ccccc2C(=O)O)n1 | 15.8 | – | – | – | – | – | 2.35
25 | COc1ccc(CNc2nc(Cl)nc(N(C)CCO)n2)cc1 | 9.95 | 7.12 | – | – | – | – | 0.92
26 | COc1ccc(CNc2nc(Cl)nc(Cl)n2)cc1 | 0.48 | 6.37 | – | – | – | – | 3.99
27 | Clc1nc(Cl)nc(Nc2ccccc2Br)n1 | 0.59 | 4.52 | – | – | – | – | -1.59
28 | COc1nc(Nc2ccccc2C(=O)O)nc(OC)n1 | -3.14 | 2.63 | – | – | – | – | 6.34

Other lines, results leading:

Row | inhibition [1] [%] | inhibition [2] [%] | Ki [3] [µM] | fold change (FC) [4] | Ki [5] [µM] | Ki [6] [µM] | inhibition [7] [%] | SMILES
29 | 42 | 10 | 28.3 | 0 | 211 | – | – | O=c1nc(SCc2ccccc2)nc(SCC2CC2)[nH]1
30 | -1.89 | 4.86 | – | – | – | – | -3.22 | O=c1nc(-c2ccccc2)nc(S)[nH]1
31 | 76.2 | 10.2 | – | 0.12 | 11.9 | 3.3 | – | O=c1nc(SCc2ccccc2)nc(SCC2CCCCC2)[nH]1
32 | 44.9 | 1.55 | – | 0.07 | 24.3 | 10.8 | – | N#Cc1ccc(CSc2nc(SCc3ccccc3)nc(=O)[nH]2)cc1
33 | -5.28 | 4.94 | 51.6 | 0 | 208 | – | – | N#CCSc1nc(SCc2ccccc2)nc(=O)[nH]1
34 | – | – | 49.4 | – | 259 | – | – | CCCSc1nc(SCc2ccccc2)[nH]c(=O)n1
35 | 85.2 | 6.91 | – | 0.25 | 4.4 | 2.5 | – | O=c1nc(SCc2ccccc2)nc(SCc2ccc(Cl)cc2)[nH]1
36 | – | – | – | 0.23 | 7.2 | 3.6 | – | O=c1nc(SCc2ccccc2)nc(SCc2ccccc2Cl)[nH]1
37 | 7.68 | 4.18 | – | 0.22 | 10.2 | 7.4 | – | O=c1nc(SCc2ccccc2)nc(SCc2cccc(F)c2)[nH]1
38 | -8.66 | -4.82 | – | 0 | – | – | – | CCCSc1nc(SCc2ccccc2)nc(=O)[nH]1
39 | 37.4 | 1.57 | 10.1 | 0 | 34.1 | – | – | O=c1nc(SCc2ccccc2)nc(SCC2CCC2)[nH]1
40 | – | – | – | 0.36 | 9.5 | 9 | – | O=c1nc(SCc2ccccc2)nc(SCc2ccccc2F)[nH]1
41 | – | – | – | 0.33 | 16.6 | 13.8 | – | O=c1nc(SCc2ccccc2)nc(SCc2ccc(F)cc2)[nH]1
42 | – | – | – | 0.07 | 23 | 9.7 | – | N#Cc1ccc(CSc2nc(SCc3ccccc3)nc(=O)[nH]2)c(F)c1
43 | 3.79 | 9.63 | – | – | – | – | 2.5 | O=c1nc(SCc2ccccc2)nc(S)[nH]1
44 | -2.36 | 6.89 | 351 | 0 | 560 | – | – | O=C(O)CSc1nc(SCc2ccccc2)nc(=O)[nH]1
45 | – | – | – | 0.28 | 5.4 | 4.5 | – | O=c1nc(SCc2ccccc2)nc(SCc2cccc(Cl)c2)[nH]1
46 | 9.96 | 10.6 | 8.95 | 0 | 23 | – | – | O=c1nc(SCc2ccccc2)nc(SCC2CCCC2)[nH]1
47 | – | -4.06 | 97.1 | 0 | 221 | – | – | CCSc1nc(SCc2ccccc2)nc(=O)[nH]1
48 | 9.33 | -1.81 | 14.8 | 0 | 70.6 | – | – | CCCCSc1nc(SCc2ccccc2)nc(=O)[nH]1
